Each structure is given as a SMILES string. Bounds are passed on as bounds.

Drawing on ChEMBL document CHEMBL3593177, “Benzimidazole derivatives as potential dual inhibitors for PARP-1 and DHODH” (Bioorg Med Chem, 2015), this text covers IC50 and inhibition for 29 compounds.

Test [1] addresses Poly [ADP-ribose] polymerase 1 (Homo sapiens, UniProt P09874). In words: Inhibition of PARP-1 (unknown origin) assessed as incorporation of biotinylated poly (ADP-ribose) onto histone protein after 60 mins by TACS-Sapphire substarte-based colorimetric analysis.
For test [2], the target named is T1, Dihydroorotate dehydrogenase (quinone), mitochondrial (Homo sapiens, UniProt Q02127). The test can be described thus: Inhibition of DHODH (unknown origin) using L-DHO, DUQ, DCIP as substrate at 10 uM preincubated for 30 mins followed by substrate addition measured after 20 mins by multilabel plate reader analysis relative to control. In a few lines:
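Single-concentration screen at 10 µM. DHODH (25 ng) was preincubated with compound for 30 min at room temperature in 50 mM Tris-HCl, 150 mM KCl, 0.8% Triton, pH 8.0, with 1% DMSO final. The reaction was started with a substrate mix of 20 mM L-DHO, 2 mM DUQ and 2 mM DCIP (added-mix concentrations). DCIP reduction was followed as the drop in A610, read from 20 min, every 10 min for 1 h.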

The target of test [3] is T1, Dihydroorotate dehydrogenase (quinone), mitochondrial. In words: Inhibition of DHODH (unknown origin) using L-DHO, DUQ, DCIP as substrate preincubated for 30 mins followed by substrate addition measured after 20 mins by multilabel plate reader analysis.
Test [4] has the same target. In words: Inhibition of human DHODH using L-DHO, DUQ, DCIP as substrate preincubated for 30 mins followed by substrate addition measured after 20 mins.
The target is the same in test [5]. In words: Inhibition of DHODH (unknown origin) using L-DHO, DUQ, DCIP as substrate at 1 uM preincubated for 30 mins followed by substrate addition measured after 20 mins by multilabel plate reader analysis relative to control.

T1 sequence (Q02127 whole entry): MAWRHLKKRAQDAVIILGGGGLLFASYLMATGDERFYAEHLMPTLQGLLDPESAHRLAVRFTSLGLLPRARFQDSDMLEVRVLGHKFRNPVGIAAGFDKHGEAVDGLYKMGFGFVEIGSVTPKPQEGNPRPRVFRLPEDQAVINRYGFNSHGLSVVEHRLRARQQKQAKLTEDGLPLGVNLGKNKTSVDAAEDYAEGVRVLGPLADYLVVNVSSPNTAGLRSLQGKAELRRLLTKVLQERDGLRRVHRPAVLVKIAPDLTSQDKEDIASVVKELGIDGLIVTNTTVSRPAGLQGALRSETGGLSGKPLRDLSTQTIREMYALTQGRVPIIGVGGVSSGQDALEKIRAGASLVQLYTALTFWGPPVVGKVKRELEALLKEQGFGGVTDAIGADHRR
Chain of Poly [ADP-ribose] polymerase 1 (P09874 whole entry): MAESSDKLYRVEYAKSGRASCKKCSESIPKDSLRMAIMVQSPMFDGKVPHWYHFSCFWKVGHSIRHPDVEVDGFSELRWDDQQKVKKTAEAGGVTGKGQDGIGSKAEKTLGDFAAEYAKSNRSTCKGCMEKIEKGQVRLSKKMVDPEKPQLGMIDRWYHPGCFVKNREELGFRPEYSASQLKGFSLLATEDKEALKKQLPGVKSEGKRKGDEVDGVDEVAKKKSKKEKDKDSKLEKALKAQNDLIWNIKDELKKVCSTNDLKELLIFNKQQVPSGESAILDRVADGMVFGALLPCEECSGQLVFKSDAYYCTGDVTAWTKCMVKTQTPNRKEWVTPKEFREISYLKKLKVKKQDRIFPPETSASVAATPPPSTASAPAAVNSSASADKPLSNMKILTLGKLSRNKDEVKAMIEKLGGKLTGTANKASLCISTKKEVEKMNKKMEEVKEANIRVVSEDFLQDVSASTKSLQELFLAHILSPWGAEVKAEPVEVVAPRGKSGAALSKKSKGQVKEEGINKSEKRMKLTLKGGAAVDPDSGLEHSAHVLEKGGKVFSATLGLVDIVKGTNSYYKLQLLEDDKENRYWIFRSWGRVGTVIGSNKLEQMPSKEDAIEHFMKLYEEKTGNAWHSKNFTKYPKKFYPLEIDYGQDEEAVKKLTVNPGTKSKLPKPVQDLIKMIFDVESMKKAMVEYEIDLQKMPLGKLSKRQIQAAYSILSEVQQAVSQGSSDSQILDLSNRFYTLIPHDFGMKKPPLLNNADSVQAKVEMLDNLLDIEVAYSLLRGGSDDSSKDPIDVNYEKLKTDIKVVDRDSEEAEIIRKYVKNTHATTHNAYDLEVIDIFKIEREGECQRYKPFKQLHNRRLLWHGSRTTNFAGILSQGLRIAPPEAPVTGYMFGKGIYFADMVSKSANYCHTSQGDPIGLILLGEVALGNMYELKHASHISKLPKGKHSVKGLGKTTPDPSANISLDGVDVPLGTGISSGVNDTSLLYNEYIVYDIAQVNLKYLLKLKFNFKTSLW

As a reminder, the IC50 is the concentration needed to halve the response being measured. Broadly, the inhibition is how much of the control response was suppressed. Lower therefore signals a response near the control. As to `NC(=O)c1cccc2[nH]c(-c3ccc(-c4ccc(OCCCN5CCCCC5)cc4)cc3)nc12`, the IC50 in test [1] was found to be 2280 nM. For the same compound, the inhibition in test [2] was below 15%.

Consider `CC(=O)Nc1ccccc1COc1ccc(-c2ccc(-c3nc4c(C(=O)O)cc(C)cc4[nH]3)cc2)cc1`, for which the IC50 in test [1] is 10600 nM; in test [3], 300 nM.

Consider `COc1ccc(-c2nc3c(C(N)=O)cccc3[nH]2)cc1`, for which the inhibition in test [2] is below 15%.

`CC(=O)Nc1ccc(-c2ccc(-c3nc4c(C(=O)O)cc(C)cc4[nH]3)cc2)cc1` showed an IC50 in test [3] of 210 nM.

Regarding `NC(=O)c1cc(F)cc2[nH]c(-c3ccc(-c4cccc(NC(=O)C5CC5)c4)cc3F)nc12`, in test [1], the IC50 came out at 1280 nM.

On to `O=C(O)c1cccc2[nH]c(-c3ccc(-c4ccccc4)cc3)nc12`, for which 750 nM corresponded to half-maximal inhibition in test [4] (IC50).

For `NC(=O)c1cccc2[nH]c(-c3ccc(-c4ccc(N)nc4)cc3)nc12`, in test [1], the IC50 came to 32 nM.

On to `CCC(=O)Nc1ccc(-c2ccc(-c3nc4c(C(N)=O)cc(F)cc4[nH]3)cc2)cc1`, for which, in test [1], the IC50 was 1720 nM. This compound also showed an inhibition in test [2] below 15%.

As to `CC(=O)Nc1ccc(-c2ccc(-c3nc4c(C(N)=O)cccc4[nH]3)cc2)cn1`, the IC50 in test [1] came to 49 nM.

For `Cc1cc(C(N)=O)c2nc(-c3ccc(-c4ccccc4)cc3)[nH]c2c1`, the IC50 in test [3] was 7800 nM.

`CC(=O)Nc1cccc(-c2ccc(-c3nc4c(C(N)=O)cccc4[nH]3)cc2)c1`: the inhibition in test [5] is 45%. The IC50 in test [1] amounted to 460 nM.

In test [2], `COc1ccc(-c2nc3c(C(N)=O)cc(C)cc3[nH]2)cc1` came in with an inhibition below 15%.

On to `CC(=O)Nc1ccccc1-c1ccc(-c2nc3c(C(N)=O)cccc3[nH]2)cc1`, for which the IC50 in test [1] came out at 140 nM.

Regarding `NC(=O)c1cccc2[nH]c(-c3ccc(-c4ccc(C(=O)N5CCCC5)nc4)cc3)nc12`, the concentration for half-maximal inhibition (IC50) in test [1] is 12 nM. In addition, the inhibition in test [2] was below 15%.

Turning to `CC(=O)Nc1ccc(COc2ccc(-c3ccc(-c4nc5c(C(=O)O)cc(C)cc5[nH]4)cc3)cc2)cc1`, it took 13 nM to reach half-maximal inhibition in test [3] (IC50).

For `NC(=O)c1cccc2[nH]c(-c3ccc(-c4cncc(CN5CCCC5)c4)cc3)nc12`, in test [1], the IC50 was found to be 61 nM.

Turning to `NC(=O)c1cccc2[nH]c(-c3ccc(C(F)(F)F)cc3)nc12`, the inhibition in test [2] is below 15%.

Consider `NC(=O)c1cccc2[nH]c(-c3ccc(-c4cncc(C(=O)N5CCCC5)c4)cc3)nc12`, for which, in test [1], the 50% inhibitory concentration (IC50) was 29 nM.

For `Cc1cc(C(N)=O)c2nc(-c3ccc(C(F)(F)F)cc3)[nH]c2c1`, the inhibition in test [2] was below 15%.

Regarding `COc1cc(-c2ccc(-c3nc4c(C(N)=O)cc(F)cc4[nH]3)cc2)ccc1NC(=O)C1CC1`, the IC50 in test [1] was determined as 5960 nM. Further, the inhibition in test [2] was below 15%.

Take `COc1cc(-c2ccc(-c3nc4c(C(N)=O)cc(F)cc4[nH]3)c(F)c2)ccc1NC(=O)C1CC1`: in test [1], the half-inhibitory concentration (IC50) turned out to be 980 nM.

In turn, `CC(=O)Nc1cccc(-c2ccc(-c3nc4c(C(=O)O)cc(C)cc4[nH]3)cc2)c1` came in with an IC50 in test [3] of 1380 nM.

Regarding `NC(=O)c1cccc2[nH]c(-c3ccc(-c4ccccc4)cc3)nc12`, the IC50 in test [1] is 710 nM; in test [3], 9800 nM.

On to `CC(=O)Nc1cccc(COc2ccc(-c3ccc(-c4nc5c(C(=O)O)cc(C)cc5[nH]4)cc3)cc2)c1`, for which, in test [3], the IC50 worked out at 28 nM.

`Cc1cc(C(N)=O)c2nc(-c3ccc(C#N)cc3)[nH]c2c1` displayed an inhibition in test [2] below 15%.

In test [2], `Cc1cc(C(N)=O)c2nc(-c3ccc(-c4ccc(C(=O)N5CCCC5)cc4)cc3)[nH]c2c1` had an inhibition below 15%.

In the case of `NC(=O)c1cccc2[nH]c(-c3ccc(-c4ccc(OCCN5CCCCC5)cc4)cc3)nc12`, in test [1], the IC50 was determined as 720 nM.

`NC(=O)c1cc(F)cc2[nH]c(-c3ccc(-c4ccc(NC(=O)C5CC5)cc4F)cc3F)nc12`: in test [1], the concentration for half-maximal inhibition (IC50) was determined as 84 nM.

With `NC(=O)c1cccc2[nH]c(-c3ccc(-c4ccc(C(=O)N5CCCC5)cc4)cc3)nc12`, the concentration for half-maximal inhibition (IC50) in test [1] was 310 nM.
